Assay results: ChEMBL document CHEMBL4814077, “Discovery of Surfactins as Inhibitors of MicroRNA Processing Using Cat-ELCCA” (ACS Med Chem Lett, 2021)
The source made the active and inactive calls. The calls are words filed in the database; no cut-off is given here. *1 amine or outer side, *2 acyl side, *3 side chain or, on linkers, in order; H or OH if unused. Where a SMILES comes first, the peptide text is derived from it. Bridges are numbered along the chain shown (N, C = ends). The star is where a group is joined. ξ: configuration not given here. Pentadecanoyl(3ξ-OH,15-Gua) = N=C(N)NCCCCCCCCCCCCC(O)CC(=O)*; X1 = CCC(C)CCCCCCCCC(CC(=O)[*:1])O[*:2]; X7 = CC(C)CCCCCCCCCC(CC(=O)[*:1])O[*:2]; X3 = CC(C)CCCCCCCCC(CC(=O)[*:1])O[*:2]; X5 = CCC(C)CCCCCCC(CC(=O)[*:1])O[*:2]; X2 = CCCCCCCCCCCC(CC(=O)[*:1])O[*:2]; X4 = CCCCCCCCCCC(CC(=O)[*:1])O[*:2]; X6 = CCCCCCCCCC(CC(=O)[*:1])O[*:2]

How the values were obtained:
microRNA 21 [1] = assay: Binding affinity to pre-miRNA-21 (unknown origin) by SPR assay; assay type: nucleic-acid assay
microRNA 21 [2] = assay: Inhibition of Dicer-mediated pre-miRNA-21 (unknown origin) processing using […] as substrate incubated for 15 mins by cat-ELCCA assay; assay type: nucleic-acid assay
Method in brief: (§1)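 Cat-ELCCA format with immobilized pre-miRNA (pre-miR-21, or pre-let-7d as a related control substrate) processed by excess Dicer. Integrity of the terminal loop is read by trans-cyclooctene/methyltetrazine click ligation of modified HRP, giving chemiluminescent signal amplification. Assay buffer contains detergent. Dose–response curves give IC50 values reported as 95% confidence intervals.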

Pre-let-7d miRNA [3] = assay: Inhibition of pre-let-7d miRNA maturation in human HeLa cells transfected with firefly luciferase reporter gene assessed as reduction in luciferase gene expression at 100 uM incubated for 48 hrs by pmiRGlo-dual luciferase reporter assay; assay type: cell-based
Method in brief: (§2)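 HeLa cells transiently transfected with pmiRGLO dual-luciferase reporters carrying miRNA target sites (miR-21 or let-7d) in the firefly luciferase 3′ UTR. Cells treated at 100 μM; luminescence read after 48 h. miR-21 mismatch reporter and empty-vector controls were included. Significance given as p values.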

microRNA 21 [4] = assay: Inhibition of pre-miRNA-21 (unknown origin) assessed as reduction in miRNA/Dicer interaction at 10 to 120 uM incubated for 40 mins by EMSA assay; assay type: nucleic-acid assay; details: dose 10-120 µM
Pre-let-7d miRNA [5] = assay: Binding affinity to pre-let-7d miRNA (unknown origin) by SPR assay; assay type: nucleic-acid assay
HeLa = assay: Cytotoxicity against human HeLa cells assessed as reduction in cell viability at 100 uM incubated for 48 hrs by CellTiter Glo assay; assay type: cell-based
Pre-let-7d miRNA [6] = assay: Inhibition of Dicer-mediated pre-let-7d miRNA (unknown origin) processing using […] as substrate incubated for 15 mins by cat-ELCCA assay; assay type: nucleic-acid assay; method in brief: as §1
microRNA 21 [7] = assay: Inhibition of pre-miRNA-21 maturation in human HeLa cells transfected with firefly luciferase reporter gene assessed as reduction in luciferase gene expression at 100 uM incubated for 48 hrs by pmiRGlo-dual luciferase reporter assay; assay type: cell-based; method in brief: as §2

Compound	Kd (microRNA 21 [1]) [µM]	IC50 (microRNA 21 [2]) [µM]	inhibition (microRNA 21 [2])	inhibition (microRNA 21 [4])	Kd (Pre-let-7d miRNA [5]) [µM]	IC50 (Pre-let-7d miRNA [6]) [µM]	inhibition (Pre-let-7d miRNA [6])	inhibition (Pre-let-7d miRNA [3])	Activity (HeLa)	inhibition (microRNA 21 [7])
CC1NC(=O)C(CCC(N)=O)NC(=O)C(C(C)O)NC(=O)C(C(C)C)NC(=O)C(C(C)C)NC(=O)C(NC(=O)CC(O)CCCCCCCCCCCCNC(=N)N)C(C)OC1=O (stereo not drawn) ({Pentadecanoyl(3ξ-OH,15-Gua)}-TVVTQA; ester 1-C; configuration not given here)	–	–	inactive	–	–	–	inactive	–	–	–
CC(C)[C@@H]1NC(=O)[C@@H](C(C)C)NC(=O)[C@@H](NC(=O)CC(O)CCCCCCCCCCCCNC(=N)N)[C@@H](C)OC(=O)[C@@H](C)NC(=O)[C@@H](CC(N)=O)NC(=O)[C@@H]([C@H](C)O)NC1=O (stereo partly drawn)	–	–	inactive	–	–	–	inactive	–	–	–
CCCCCCCCCC1CC(=O)N[C@@H](CCC(=O)O)C(=O)N[C@@H](CC(C)C)C(=O)N[C@@H](CC(C)C)C(=O)N[C@@H](C(C)C)C(=O)N[C@@H](CC(=O)O)C(=O)N[C@@H](CC(C)C)C(=O)N[C@@H](CC(C)C)C(=O)O1 (stereo partly drawn) (ELLVDLL; linker N-C via X6)	–	> 200	–	–	–	> 200	–	–	–	–
CCCCCCCCCCCC1CC(=O)N[C@@H](CCC(=O)O)C(=O)N[C@@H](CC(C)C)C(=O)N[C@@H](CC(C)C)C(=O)N[C@@H](C(C)C)C(=O)N[C@@H](CC(=O)O)C(=O)N[C@@H](CC(C)C)C(=O)N[C@@H](CC(C)C)C(=O)O1 (stereo partly drawn) (ELLVDLL; linker N-C via X2)	0.73	48	Dose-Dependent Effect	–	1.4	54	Dose-Dependent Effect	–	–	–
CCC(C)CCCCCCC1CC(=O)N[C@@H](CCC(=O)O)C(=O)N[C@@H](CC(C)C)C(=O)N[C@@H](CC(C)C)C(=O)N[C@@H](C(C)C)C(=O)N[C@@H](CC(=O)O)C(=O)N[C@@H](CC(C)C)C(=O)N[C@@H](CC(C)C)C(=O)O1 (stereo partly drawn) (ELLVDLL; linker N-C via X5)	–	> 200	–	–	–	> 200	–	–	–	–

Now from value to compound, other results behind:

Kd (microRNA 21 [1]) [µM]	IC50 (microRNA 21 [2]) [µM]	inhibition (microRNA 21 [2])	inhibition (microRNA 21 [4])	Kd (Pre-let-7d miRNA [5]) [µM]	IC50 (Pre-let-7d miRNA [6]) [µM]	inhibition (Pre-let-7d miRNA [6])	Compound	inhibition (Pre-let-7d miRNA [3])	Activity (HeLa)	inhibition (microRNA 21 [7])
0.78	38	Dose-Dependent Effect	inactive	1.2	54	Dose-Dependent Effect	CCC(C)CCCCCCCCC1CC(=O)N[C@@H](CCC(=O)O)C(=O)N[C@@H](CC(C)C)C(=O)N[C@@H](CC(C)C)C(=O)N[C@@H](C(C)C)C(=O)N[C@@H](CC(=O)O)C(=O)N[C@@H](CC(C)C)C(=O)N[C@@H](CC(C)C)C(=O)O1 (stereo partly drawn) (ELLVDLL; linker N-C via X1)	inactive	Toxic	Active
–	–	inactive	–	–	–	inactive	CC(C)CCCCCCCCCC1CC(=O)N[C@@H](CCC(=O)O)C(=O)N[C@@H](CC(C)C)C(=O)N[C@@H](CC(C)C)C(=O)N[C@@H](C(C)C)C(=O)N[C@@H](CC(=O)O)C(=O)N[C@@H](CC(C)C)C(=O)N[C@@H](CC(C)C)C(=O)O1 (stereo partly drawn) (ELLVDLL; linker N-C via X7)	–	–	–
0.38	71	Dose-Dependent Effect	–	0.3	97	Dose-Dependent Effect	CCCCCCCCCCC1CC(=O)N[C@@H](CCC(=O)O)C(=O)N[C@@H](CC(C)C)C(=O)N[C@@H](CC(C)C)C(=O)N[C@@H](C(C)C)C(=O)N[C@@H](CC(=O)O)C(=O)N[C@@H](CC(C)C)C(=O)N[C@@H](CC(C)C)C(=O)O1 (stereo partly drawn) (ELLVDLL; linker N-C via X4)	–	–	–
0.43	52	Dose-Dependent Effect	–	2.5	70	Dose-Dependent Effect	CC(C)CCCCCCCCC1CC(=O)N[C@@H](CCC(=O)O)C(=O)N[C@@H](CC(C)C)C(=O)N[C@@H](CC(C)C)C(=O)N[C@@H](C(C)C)C(=O)N[C@@H](CC(=O)O)C(=O)N[C@@H](CC(C)C)C(=O)N[C@@H](CC(C)C)C(=O)O1 (stereo partly drawn) (ELLVDLL; linker N-C via X3)	–	–	–
